# Assay results: ChEMBL document CHEMBL1127600, “Mercaptoacyl amino acid inhibitors of atriopeptidase. 1. Structure-activity relationship studies of methionine and S-alkylcysteine derivatives” (J Med Chem, 1994)
# Key:
# Neprilysin = molecular target: T1, Neprilysin (Oryctolagus cuniculus, UniProt P08049); assay: In vitro inhibitory activity against neutral endopeptidase (NEP)
# T1 sequence (P08049 whole entry): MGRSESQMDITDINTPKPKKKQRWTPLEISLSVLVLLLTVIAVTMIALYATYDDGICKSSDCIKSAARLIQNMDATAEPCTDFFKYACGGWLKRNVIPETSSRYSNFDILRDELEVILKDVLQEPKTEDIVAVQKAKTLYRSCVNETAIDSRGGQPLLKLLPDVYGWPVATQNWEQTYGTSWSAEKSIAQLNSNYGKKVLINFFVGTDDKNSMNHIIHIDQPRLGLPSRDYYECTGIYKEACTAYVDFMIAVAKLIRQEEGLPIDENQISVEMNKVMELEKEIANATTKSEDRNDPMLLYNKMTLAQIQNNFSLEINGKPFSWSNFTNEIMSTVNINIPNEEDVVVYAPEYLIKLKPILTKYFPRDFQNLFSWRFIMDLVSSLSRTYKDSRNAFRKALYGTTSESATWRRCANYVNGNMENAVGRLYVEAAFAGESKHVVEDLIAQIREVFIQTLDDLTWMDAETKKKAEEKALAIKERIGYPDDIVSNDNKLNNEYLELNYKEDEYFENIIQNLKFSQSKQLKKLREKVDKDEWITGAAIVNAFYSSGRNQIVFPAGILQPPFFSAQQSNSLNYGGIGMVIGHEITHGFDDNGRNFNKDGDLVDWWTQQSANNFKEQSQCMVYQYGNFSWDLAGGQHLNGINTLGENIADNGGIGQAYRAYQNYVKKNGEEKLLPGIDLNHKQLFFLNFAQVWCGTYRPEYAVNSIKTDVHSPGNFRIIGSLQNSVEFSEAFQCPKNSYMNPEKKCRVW
# Outline: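 Purified rabbit kidney NEP (EC 24.11) was the enzyme source, with [³H]Leu-enkephalin as the substrate.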
# Rattus norvegicus [1] = assay: In vivo potentiation of ANF induced hypotension in rat, following subcutaneous dose of 30 mg/kg; format: functional
# Outline: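 Conscious male SHR (270–300 g) had caudal artery and jugular vein cannulae placed under ether. After at least 90 min of stabilization, ANF 103-125 or 99-126 was given as an iv bolus at a submaximal dose. 60–90 min later, drug or vehicle (0.2% aqueous methylcellulose with 20% Tris-HCl) was given sc. ANF was repeated 15 min after dosing, and the response was compared with vehicle controls. Values are means of four or more animals.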
# [2] = molecular target: T2, Angiotensin-converting enzyme (Oryctolagus cuniculus, UniProt P12822); assay: Tested in vitro for its inhibitory activity against angiotensin converting enzyme
# T2 sequence (P12822 whole entry): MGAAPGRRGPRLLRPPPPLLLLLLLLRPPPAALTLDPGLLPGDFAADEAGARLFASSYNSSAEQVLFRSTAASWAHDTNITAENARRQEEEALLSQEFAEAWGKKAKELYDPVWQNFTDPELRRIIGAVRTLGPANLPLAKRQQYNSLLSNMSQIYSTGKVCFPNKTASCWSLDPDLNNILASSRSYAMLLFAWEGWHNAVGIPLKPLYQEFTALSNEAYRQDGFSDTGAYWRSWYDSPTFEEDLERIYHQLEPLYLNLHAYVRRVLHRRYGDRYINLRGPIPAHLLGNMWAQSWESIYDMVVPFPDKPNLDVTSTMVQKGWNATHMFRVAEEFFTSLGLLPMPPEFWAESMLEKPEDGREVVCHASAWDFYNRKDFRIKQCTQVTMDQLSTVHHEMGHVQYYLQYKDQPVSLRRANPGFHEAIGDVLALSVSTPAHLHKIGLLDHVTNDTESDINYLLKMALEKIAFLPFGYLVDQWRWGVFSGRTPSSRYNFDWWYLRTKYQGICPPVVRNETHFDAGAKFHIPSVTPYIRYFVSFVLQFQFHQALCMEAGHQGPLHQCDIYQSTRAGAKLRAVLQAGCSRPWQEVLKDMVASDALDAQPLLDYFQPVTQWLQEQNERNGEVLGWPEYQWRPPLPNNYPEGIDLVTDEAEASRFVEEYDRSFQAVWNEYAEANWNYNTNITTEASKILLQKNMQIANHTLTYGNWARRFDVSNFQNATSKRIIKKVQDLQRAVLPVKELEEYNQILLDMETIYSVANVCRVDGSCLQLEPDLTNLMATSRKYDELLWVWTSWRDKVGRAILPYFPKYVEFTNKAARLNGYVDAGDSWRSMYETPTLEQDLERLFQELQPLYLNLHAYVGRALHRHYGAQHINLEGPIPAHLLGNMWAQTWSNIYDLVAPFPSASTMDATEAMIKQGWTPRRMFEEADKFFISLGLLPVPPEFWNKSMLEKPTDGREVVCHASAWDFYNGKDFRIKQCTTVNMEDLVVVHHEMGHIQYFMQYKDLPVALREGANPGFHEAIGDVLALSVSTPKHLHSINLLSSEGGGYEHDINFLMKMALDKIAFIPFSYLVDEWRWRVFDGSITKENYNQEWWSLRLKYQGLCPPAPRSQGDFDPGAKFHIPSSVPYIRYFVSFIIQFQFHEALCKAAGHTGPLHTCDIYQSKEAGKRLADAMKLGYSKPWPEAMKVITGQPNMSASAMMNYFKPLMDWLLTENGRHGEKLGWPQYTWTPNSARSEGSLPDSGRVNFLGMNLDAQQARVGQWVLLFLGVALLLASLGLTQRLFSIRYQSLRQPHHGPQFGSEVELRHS
# Rattus norvegicus [3] = assay: Tested for in vivo Antihypertensive activity in DOCA rat by giving peroral dose of 30 mg/kg; format: functional; details: route oral
# Outline: (§1)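 Male Sprague-Dawley rats (100–150 g) had DOCA-Na hypertension induced and were used 17–21 days later if mean BP was >150 mmHg. Rats were not fasted. Mean BP was recorded after 90-min equilibration. Dosing was sc in TRIS buffer (2 mL/kg) or po in 0.4% aqueous methylcellulose (4 mL/kg). The maximum BP fall over 4 h versus vehicle controls was taken, averaged over four or more animals.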
# Rattus norvegicus [4] = assay: Tested for in vivo Antihypertensive activity in DOCA rat by giving peroral dose of 10 mg/kg; format: functional; details: route oral; outline: as §1
IC50 (Neprilysin),IC50 [2],Compound,Delta blood pressure (Rattus norvegicus [1]),Delta blood pressure (Rattus norvegicus [3]),Delta blood pressure (Rattus norvegicus [4])
6.5 nM,35 nM,CSCC[C@@H](NC(=O)[C@@H](CS)Cc1ccccc1)C(=O)O,23 mmHg,–,31 mmHg
541 nM,> 1000 nM,Cc1ccc(CSC[C@@H](NC(=O)[C@H](CS)Cc2ccccc2)C(=O)O)cc1C,0 mmHg,–,–
76 nM,> 1000 nM,CSCC[C@@H](NC(=O)[C@@H](CS)Cc1ccccc1)C(N)=O,26 mmHg,–,–
> 300 nM,–,CSCC[C@@H](NC(=O)C(CSC(C)=O)Cc1ccccc1)C(=O)N1CCOCC1 (some centres not stated),24 mmHg,–,20 mmHg
60 nM,150 nM,CSCC[C@@H](NC(=O)[C@@H](CS)CCc1ccccc1)C(=O)O,–,–,18 mmHg
> 300 nM,–,CCOC(=O)CNC(=O)[C@@H](CCSC)NC(=O)C(CSC(C)=O)Cc1ccccc1 (some centres not stated),–,–,0 mmHg
31 nM,> 1000 nM,CCSCC[C@@H](NC(=O)[C@H](CS)Cc1ccccc1)C(=O)O,30 mmHg,0 mmHg,–
110 nM,80 nM,O=C(N[C@H](CSCCc1ccccc1)C(=O)O)[C@@H](CS)Cc1ccccc1,37 mmHg,0 mmHg,–
3.5 nM,> 1000 nM,CSCC[C@@H](NC(=O)[C@H](CS)Cc1ccccc1)C(=O)O,50 mmHg,–,30 mmHg
94 nM,> 1000 nM,CSCC[C@@H](NC(=O)[C@H](CS)Cc1ccccc1)C(N)=O,–,–,–
231 nM,640 nM,CC(C)(C)SC[C@@H](NC(=O)[C@H](CS)Cc1ccccc1)C(=O)O,0 mmHg,–,–
6.5 nM,45 nM,CCSC[C@@H](NC(=O)C(CS)Cc1ccccc1)C(=O)O (some centres not stated),25 mmHg,–,–
5 nM,215 nM,CCSCC[C@@H](NC(=O)[C@@H](CS)Cc1ccccc1)C(=O)O,20 mmHg,–,–
133 nM,> 1000 nM,O=C(N[C@H](CSCCc1ccccc1)C(=O)O)[C@H](CS)Cc1ccccc1,23 mmHg,38 mmHg,–
19 nM,115 nM,O=C(N[C@@H](CSCc1ccccc1)C(=O)O)[C@@H](CS)Cc1ccccc1,11 mmHg,–,–

# Continued, compound first:
Compound,IC50 (Neprilysin),IC50 [2],Delta blood pressure (Rattus norvegicus [1]),Delta blood pressure (Rattus norvegicus [3]),Delta blood pressure (Rattus norvegicus [4])
Cc1ccc(CSC[C@@H](NC(=O)[C@H](CS)Cc2ccc(-c3ccccc3)cc2)C(=O)O)cc1,290 nM,> 1000 nM,0 mmHg,–,–
Cc1ccc(CSC[C@@H](NC(=O)[C@@H](CS)Cc2ccc(-c3ccccc3)cc2)C(=O)O)cc1,180 nM,180 nM,0 mmHg,19 mmHg,–
Cc1ccc(CSC[C@@H](NC(=O)[C@@H](CS)Cc2ccc3ccccc3c2)C(=O)O)cc1,> 300 nM,460 nM,0 mmHg,–,–
CSCC[C@@H](NC(=O)[C@H](CSC(C)=O)Cc1ccccc1)C(N)=O,–,–,27 mmHg,–,–
CSCC[C@@H](NC(=O)C(CSC(C)=O)Cc1ccccc1)C(=O)NCCO (some centres not stated),–,–,25 mmHg,–,24 mmHg
Cc1ccc(CSC[C@@H](NC(=O)[C@@H](CS)Cc2ccccc2)C(N)=O)cc1,> 300 nM,–,0 mmHg,–,–
CC(=O)SC[C@@H](Cc1ccccc1)C(=O)N[C@H](CSCc1ccc(C)cc1)C(N)=O,–,–,12 mmHg,–,29 mmHg
Cc1ccc(CSC[C@@H](NC(=O)[C@H](CS)Cc2ccc3ccccc3c2)C(=O)O)cc1,–,–,0 mmHg,–,–
COc1ccc(CSC[C@@H](NC(=O)[C@@H](CS)Cc2ccccc2)C(=O)O)cc1,2 nM,95 nM,–,28 mmHg,–
CCCC(CS)C(=O)N[C@H](CCSC)C(=O)O (some centres not stated),2.5 nM,> 1000 nM,–,–,–
O=C(N[C@H](CSCc1ccccc1)C(=O)O)[C@H](CS)Cc1ccc(Cl)cc1,147 nM,> 1000 nM,0 mmHg,–,–
COC(=O)[C@@H](CCSC)NC(=O)[C@H](CSC(C)=O)Cc1ccccc1,–,–,45 mmHg,–,14 mmHg
Cc1ccc(CSC[C@@H](NC(=O)[C@H](CS)Cc2cccc3ccccc23)C(=O)O)cc1,39 nM,90 nM,0 mmHg,–,–
O=C(N[C@H](CSC(c1ccccc1)(c1ccccc1)c1ccccc1)C(=O)O)C(CS)Cc1ccccc1 (some centres not stated),274 nM,> 1000 nM,0 mmHg,–,–
CCOC(=O)[C@@H](CCSC)NC(=O)C1(CSC(C)=O)CCCC1,–,–,–,–,27 mmHg
CSCC[C@@H](NC(=O)C(CSC(C)=O)Cc1ccccc1)C(=O)N1CCCC1 (some centres not stated),–,–,29 mmHg,–,24 mmHg
CCCC(CS)C(=O)N[C@H](CSCC)C(=O)O (some centres not stated),> 300 nM,1000 nM,–,–,–
